Here are results for 71 compounds from ChEMBL document CHEMBL4513216, “Probing the Open Global Health Chemical Diversity Library for Multistage-Active Starting Points for Next-Generation Antimalarials” (ACS Infect Dis, 2020).

Each structure is given as a SMILES string.

The nature of the data set: Toxicity liver stage against HepG2, at 10uM. The class given is cell-based. Also on record: test concentration 10 uM, cell line HepG2-A16-CD81EGFP. To be noted: human, HepG2-A16-CD81EGFP cells; read-out: INHIBITION
In short, it runs like this:
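Uninfected HepG2-A16-CD81EGFP cells, 3 × 10^3 per well, 1536-well, plated on prespotted compound at 10 μM final, parasite-free screening media added to match infected plates; puromycin 10 μM positive, DMSO 0.5% negative; run in parallel with 48 h PbLuc assay at 37 °C, 5% CO2; viability by CellTiter-Glo luminescence, normalized to controls.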
As to `CCn1cnnc1CN(C)C(=O)C1CCC(=O)N(CC2CCCCC2)C1` (stereo unspecified), the cytotoxicity at 10 µM was -1.33%.

Regarding `c1cncc(-c2c[nH]c([C@@H]3COCCN3Cc3ccncc3)n2)c1`, the cytotoxicity at 10 µM was 3.25%.

In the case of `CC1=C[C@@H](CN2CCN(C)CC2)[C@H](C(C)C)C[C@H]1Cc1nnc(C)o1`, the cytotoxicity at 10 µM was -0.39%.

`Cn1cncc1-c1nnc([C@H]2CCN(Cc3ccc(F)c(F)c3)C2)o1`: the cytotoxicity at 10 µM came out at 3.04%.

Turning to `Cc1cnc(N2C[C@@H]3[C@@H](C2)OCC(=O)N3C)nc1`, the cytotoxicity at 10 µM is -3.4%.

In the case of `CCCC1c2cccn2CCN1C(=O)Cn1cnc2sc(C)cc2c1=O` (stereo unspecified), the cytotoxicity at 10 µM is -0.35%.

Regarding `CC(=O)N1CCCN(C(=O)NC(C)c2ccc(C)o2)CC1` (stereo unspecified), the cytotoxicity at 10 µM turned out to be 2.72%.

As to `COC(=O)C(C)CN(C)S(=O)(=O)c1c(Br)cc2[nH]c(=O)oc2c1Cl` (stereo unspecified), the cytotoxicity at 10 µM was found to be 8.73%.

Regarding `CC1c2cc(F)ccc2CCN1CCS(=O)(=O)C(C)C` (stereo unspecified), the cytotoxicity at 10 µM stood at 2.72%.

For the compound `Cc1cc(C)c(C(=O)N(C)CCN(C)C(=O)OC(C)(C)C)[nH]1`, the cytotoxicity at 10 µM came to 3.87%.

For `CC(CNC(=O)N(C)Cc1ccco1)N1CCc2sccc2C1` (stereo unspecified), the cytotoxicity at 10 µM was -13.7%.

For the compound `Cc1csc(C(C)(C)NCC(=O)N(C)Cc2ccc(C)o2)n1`, the cytotoxicity at 10 µM was -1.12%.

Turning to `CCc1nnc(C(C)N2CCC(NC(=O)C3CCCCC3)CC2)o1` (stereo unspecified), the cytotoxicity at 10 µM is -8.35%.

On to `Cc1nc(CN(C)S(=O)(=O)c2ccccc2C(F)(F)F)no1`, for which the cytotoxicity at 10 µM is -3.03%.

With `CCc1nnsc1C(=O)NCC1CN(CC(C)C)CCO1` (stereo unspecified), the cytotoxicity at 10 µM was determined as 0.537%.

Turning to `CCC(=O)NCC(=O)Nc1ncc(I)cc1C`, the cytotoxicity at 10 µM worked out at 5.4%.

Take `O=C(NCc1ccccc1CN1CCCC1=O)Nc1nccs1`: the cytotoxicity at 10 µM worked out at 9.66%.

Regarding `COCCn1cc(NC(=O)NCC(C)N2CCOCC2)cn1` (stereo unspecified), the cytotoxicity at 10 µM stood at 1.18%.

Take `Cc1noc(C)c1CN(C)C(=O)c1ccc2c(c1O)OC(C)(C)C2`: the cytotoxicity at 10 µM is -2.92%.

For the compound `CCOCCCC(=O)NS(=O)(=O)c1ccc(C)s1`, the cytotoxicity at 10 µM came to 10%.

`O=C1C(Sc2nnnn2C2CC2)CCN1c1ccccc1Cl` (stereo unspecified): the cytotoxicity at 10 µM is 2.4%.

Turning to `CCc1nc(C2CCCN2Cc2ncc(C)c(OC)c2C)no1` (stereo unspecified), the cytotoxicity at 10 µM turned out to be 3.3%.

Consider `COc1ccc(NC(=O)N2CCCCC2c2ncc[nH]2)cc1` (stereo unspecified), for which the cytotoxicity at 10 µM was 10.4%.

As for `Cc1ccc(OCCNC(=O)C2CCOCC2)c(C)c1`, the cytotoxicity at 10 µM was found to be 16.4%.

`COCc1cnc2n1CCN(C(=O)c1cnc3ccccc3c1)C2C` (stereo unspecified): the cytotoxicity at 10 µM was -110%.

In the case of `CN1CCC2(CC1)OC(C(=O)NCc1cccnc1)Cn1ccnc12` (stereo unspecified), the cytotoxicity at 10 µM is -87.3%.

For the compound `Cn1ccnc1CN1CCc2ncnc(N3CCCC(C#N)C3)c2CC1` (stereo unspecified), the cytotoxicity at 10 µM was -5.1%.

Take `Cc1cc2nc(C(C)C)cc(N3CCC(O)CC3)n2n1`: the cytotoxicity at 10 µM is -8.63%.

In the case of `O=C(CCN1CCCCO1)NC1CCCN(CC2CCCCC2)C1` (stereo unspecified), the cytotoxicity at 10 µM stood at 4.21%.

Consider `OCC1(Cc2cccc(Cl)c2)CCCN(c2ncccn2)C1` (stereo unspecified), for which the cytotoxicity at 10 µM was found to be 0.668%.

Take `CC1(c2ccccc2)CCC(=O)N(CCN2CCOC2=O)C1` (stereo unspecified): the cytotoxicity at 10 µM came out at 3.37%.

`Cc1cccnc1CCNC(=O)[C@@]12CNC[C@@H]1CN(S(C)(=O)=O)C2`: the cytotoxicity at 10 µM is -0.973%.

Turning to `COc1ccc(CN2CCC3(CCCNC3)C2)cc1Cn1cccn1` (stereo unspecified), the cytotoxicity at 10 µM was -10.1%.

For the compound `CC(=O)Nc1ccc2nc(CN(C)Cc3snnc3C)ccc2c1`, the cytotoxicity at 10 µM was -12.8%.

Turning to `CCC(CO)N(Cc1ccccn1)C(=O)c1ncccc1C` (stereo unspecified), the cytotoxicity at 10 µM worked out at 3.42%.

Take `COc1ccc(OC2CCN(C(=O)C(C)Cn3cccn3)CC2)cc1` (stereo unspecified): the cytotoxicity at 10 µM worked out at 5.43%.

For the compound `Cc1ccccc1C(=O)N1CC[C@@H](N2CCC(O)CC2)[C@H](O)C1`, the cytotoxicity at 10 µM amounted to 2.94%.

`CCC(C(=O)NCc1ccncc1)N(c1ccc(F)cc1)S(C)(=O)=O` (stereo unspecified): the cytotoxicity at 10 µM was -5.48%.

With `CSc1nccc(N2CCN(C)C3(CCC(=O)N(CC4CC4)CC3)C2)n1` (stereo unspecified), the cytotoxicity at 10 µM is 5.6%.

Regarding `Cc1nccn1-c1cccc(C2CCCN(C3CCCCC3)C2)n1` (stereo unspecified), the cytotoxicity at 10 µM was -2.65%.

As for `c1cnn(CC2CCCN2Cc2nc(C3CC3)no2)c1` (stereo unspecified), the cytotoxicity at 10 µM is 1.61%.

Turning to `Cc1csc(CNC(=O)N2CCN(Cc3cc(C)on3)CC2)n1`, the cytotoxicity at 10 µM is -5.49%.

For `O=C(NCCn1cccn1)c1ccn(-c2cccc(F)c2)n1`, the cytotoxicity at 10 µM was -4.58%.

Consider `Cc1nc(CNC(=O)NCC(O)c2ccccc2)cs1` (stereo unspecified), for which the cytotoxicity at 10 µM was determined as 0.682%.

As to `Cc1cc(C)c(CNC(=O)CCC2CCCO2)c(=O)[nH]1` (stereo unspecified), the cytotoxicity at 10 µM was determined as 5.1%.

In the case of `N#CC1(C(=O)N2CCCN(c3nccs3)CC2)CCCCC1`, the cytotoxicity at 10 µM is -5.83%.

Take `Cc1nc(CN2CCCC(NCc3ccc(C(N)=O)cc3)C2)no1` (stereo unspecified): the cytotoxicity at 10 µM was -9.47%.

As for `CN(C)c1ncccc1CNS(=O)(=O)c1ccc(F)c(F)c1`, the cytotoxicity at 10 µM was -7.18%.

Turning to `Cc1nc(CN2CCC(N3CCN(C)C3=O)CC2)no1`, the cytotoxicity at 10 µM is -22%.

For `Cc1ccc(S(=O)(=O)NC(=O)COc2cccc(C(N)=O)c2)s1`, the cytotoxicity at 10 µM was -12.7%.

Turning to `N#Cc1ccc(OCCN2CCn3c(nnc3C3CC3)C2)cc1`, the cytotoxicity at 10 µM is -3.75%.

`OC(CNCCn1cccn1)c1cccc(Br)c1` (stereo unspecified): the cytotoxicity at 10 µM was -5.98%.

In the case of `Cc1cnn(CC2CN(CC(=O)Nc3ccncc3)CCO2)c1` (stereo unspecified), the cytotoxicity at 10 µM was -3.75%.

For `COc1c(C2CCCN2Cc2nc(C)c(C)o2)c(C)nn1C` (stereo unspecified), the cytotoxicity at 10 µM is -2%.

In the case of `CC(C)(C)c1nc(CN(Cc2cccs2)CC2CCCO2)no1` (stereo unspecified), the cytotoxicity at 10 µM was -10%.

For `CCN(Cc1cccc(F)c1)Cn1nc(C)c2c(C)onc2c1=O`, the cytotoxicity at 10 µM was -3.54%.

As for `CSCc1ccc(C(=O)N2CCN(CC(C)O)CC2)cc1` (stereo unspecified), the cytotoxicity at 10 µM was -6.23%.

In the case of `CCN(Cc1ccc2c(c1)OCCO2)C(=O)NCc1nncn1CC`, the cytotoxicity at 10 µM was -4.35%.

Consider `CC(CNCc1ccc(Cl)cc1)Oc1ccccn1` (stereo unspecified), for which the cytotoxicity at 10 µM turned out to be 5.01%.

In the case of `O=C(NCc1ccco1)[C@@H]1CCO[C@@H]2CCN(C3CCOCC3)C[C@H]21`, the cytotoxicity at 10 µM was -74.9%.

Turning to `CCCS(=O)(=O)N1CCOC2(CCCN(c3ccccn3)C2)C1` (stereo unspecified), the cytotoxicity at 10 µM was 4.23%.

For the compound `Cc1nc(CO[C@@H]2CN(Cc3cccnc3)[C@@H]3COC[C@@H]32)cs1`, the cytotoxicity at 10 µM turned out to be 5.05%.

For the compound `CCN1CCC(CNCc2c[nH]nc2C(C)(C)C)C1` (stereo unspecified), the cytotoxicity at 10 µM is -7.77%.

With `Fc1ccc(CN2C[C@@H]3OCCN(CCN4CCCC4)[C@@H]3C2)cc1`, the cytotoxicity at 10 µM was -3.58%.

Turning to `Cc1ccc(CN2CCOC3(COCCN(S(C)(=O)=O)C3)C2)s1` (stereo unspecified), the cytotoxicity at 10 µM was 10.8%.

Consider `Cc1nc(CN2C[C@@H]3CN(C(=O)NC(C)C)C[C@@H]3C2=O)cs1`, for which the cytotoxicity at 10 µM was -76.2%.

As for `Cc1ccsc1C(=O)N1Cc2ncn(C)c2C(COCC2CC2)C1` (stereo unspecified), the cytotoxicity at 10 µM was 6.76%.

Take `O=C(C1CCOC1)N1CCN(CCn2cccn2)c2ncccc2C1` (stereo unspecified): the cytotoxicity at 10 µM was -104%.

As to `CN(C)CCOCC1CN(Cc2ccsc2)Cc2ccnn2C1` (stereo unspecified), the cytotoxicity at 10 µM came to 3.01%.

For `CC(C)(C)c1cc(CN2C[C@@H]3CC[C@H]2CN(Cc2cscn2)C3)n[nH]1`, the cytotoxicity at 10 µM is 5.13%.

Turning to `CC1=C(C#N)C(=O)NC(=O)/C1=C\c1c(C)[nH]n(-c2ccc(Cl)cc2)c1=O`, the cytotoxicity at 10 µM was -8.94%.
